# Screens from PubChem.
# Jurkat NFkB inh: lowers PMA/ionomycin-induced NF-kB signal in Jurkat cells; PMA/ionomycin-induced NF-kB luciferase reporter, luminescence; inhibition, % at 4 µM; hit rate 0.53% among 330,000; AID 435003; in the data active = inhibition above about 50%
# UPR XBP1 act: activators of adaptive arm of unfolded protein response (XBP1) | CHO-XBP1 luciferase reporter, IRE1-XBP1 UPR activation, luminescence; percent of tunicamycin response, DMSO as zero | activation, % at 20 µM | hit rate 0.33% among 330,000 | AID 463104;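 active = versus positive control, 20 µM dose yields 30% or more activation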
#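 Material: CHO-XBP1 cells stably carrying IRE1-XBP1-driven luciferase reporter | Medium: F12 with 10% serum | Compound dosing: 20 µM single concentration, DMSO 1% | Incubation: Overnight seeding at 37 °C, 6 h compound treatment at 37 °C | Detection: Steady-Glo luminescence read | Read-out basis: % activation of reporter signal versus tunicamycin and DMSO controls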
# CHOP UPR activ: apoptotic UPR (CHOP) activation | CHO-CHOP luciferase reporter, luminescence; percent of tunicamycin response over DMSO baseline | activation, % at 10 µM | hit rate 0.34% among 330,000 | AID 449763;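 active = at 10 µM dose, activation of 40% or more, normalized to positive control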
#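 Test system: CHO CHOP reporter cells. Input: 500 CHO-CHOP cells per well. Medium: F12 with 10% FBS. Technique: luciferase luminescence. Measure: percent activation relative to tunicamycin control. Dosing: 10 µM compound, 0.5% DMSO. Timing: 16-18 h cell attachment, then 6 h compound exposure, 37 °C.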
# CRFR2-BP antag: antagonists of CRF-binding protein/CRF-R2 receptor complex | inhibition, % at 11.8 µM | hit rate 0.59% among 350,000 | HEK293 CRF-R2/CRF-BP, CRF-induced calcium fluorescence;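 active = inhibition of the ligand-induced calcium signal above about 50% at the single tested concentration, limit read from the data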
# 697 NFkB inh: inhibitors of the PMA/ionomycin-induced NF-kB reporter in 697 B cells; 697 B-cell NF-kB luciferase reporter, 16 h; inhibition, % at 4 µM; AID 435022; hit rate 0.33% among 330,000; in the data active = inhibition above about 35%
# A number is an active result; . = inactive; / = not tested or not shown. This is a sample that favours compounds with a hit; in the whole collection about 1.8% have one here.
SMILES,Jurkat NFkB inh,UPR XBP1 act,CHOP UPR activ,CRFR2-BP antag,697 NFkB inh
COc1ccc(NC(=S)NCc2cccnc2)cc1,.,.,.,92,.
Cc1nn(C(C)C(=O)O)c(=O)c2ccccc12 (centres undefined),.,.,.,57,.
CCc1cc2cc(C)cc(C)c2nc1SCC(=O)N1CCN(C(=O)c2ccco2)CC1,.,.,.,52,.
O=C(c1ccccc1)c1ccccc1N1C(=O)C=CC1=O,.,.,.,.,.
O=C1C(=Cc2ccncc2)CCCc2ccccc21,/,/,/,70,/
O=C(Nc1ccccc1N1CCN(C(=O)c2ccccc2)CC1)c1ccc(Br)o1,.,.,.,.,.
COc1ccc(C(C)(C)C)cc1NC(=O)c1ccccc1-n1cnnn1,.,.,.,.,.
CC(=O)OCCN1CCN(C(=O)CN2C(=O)NC(c3ccccc3)(c3ccccc3)C2=O)CC1,.,.,.,.,.
CC(Oc1cccc(Cl)c1)C(=O)NNC(=O)c1cccnc1 (centres undefined),.,.,.,68,.
O=C(c1cccc(NS(=O)(=O)c2ccc(F)c(F)c2)c1)N1CCN(C(c2ccccc2)c2ccccc2)CC1,.,.,.,62,.
CS(=O)(=O)c1ccc(C(=O)CN2C(=O)NC3(CCCc4ccccc43)C2=O)cc1 (centres undefined),.,.,.,53.4,.
Cc1cc(NS(=O)(=O)c2ccc(NC(=O)COc3ccc(Cl)c(C)c3)cc2)no1,.,.,.,.,.
COC(=O)C1CC(Cl)CN1c1ncc(C(F)(F)F)cc1Cl (centres undefined),.,.,.,52.4,.
CC(=O)c1ccc(OCCCC(=O)NNC(=O)c2ccccn2)cc1,.,.,.,.,.
COc1ccc(/C=C2\C(=O)NC(=O)c3ccccc32)cc1OC,/,/,/,.,/
Cc1ccc(C(=O)OCC(=O)N(C)c2c(N)n(Cc3ccccc3)c(=O)[nH]c2=O)s1,.,.,.,.,.
COC(=O)CSc1nn(-c2ccc(F)cc2)c(=S)s1,.,.,.,51.2,.
O=C(COC(=O)c1ccccc1F)NC(=O)NC1CCCC1,.,.,.,.,.
Cc1ccc(S(=O)(=O)Nc2ccccc2/C=N/c2nc3ccccc3n2C)cc1,/,/,/,71.0,/
CN(Cc1c(F)cccc1Cl)C(=O)CCc1c[nH]c2ccccc12,.,.,.,.,.
CCn1c(CNC(=O)c2ccccc2Br)nnc1SCC(=O)Nc1nncs1,.,.,.,.,.
CCN(CC)S(=O)(=O)c1ccc(N/N=C/c2cc(OC)c(OC)cc2OC)nc1,.,.,.,.,.
Cc1cc(C)cc(NC(=O)c2ccc(N3C(=O)C4CCCCC4C3=O)cc2)c1 (centres undefined),.,.,.,75.3,.
Cc1nn(-c2ccccc2)c(C)c1/C=N/n1c(-c2ccccc2Br)n[nH]c1=S,.,.,.,71,.
O=C(NNC(=O)c1ccccc1C(=O)O)c1ccc(O)cc1,.,.,.,58,.
SMILES,Jurkat NFkB inh,UPR XBP1 act,CHOP UPR activ,CRFR2-BP antag,697 NFkB inh
COc1cc2c(cc1OC)C(=O)CCC2,/,/,/,.,/
Cc1ccc(OCC(=O)N2CCN(c3nnc(-c4ccc(C)cc4)c4ccccc34)CC2)cc1,.,.,.,68,.
COC(=O)COc1ccc(C2NC(=O)NC(c3ccccc3)=C2C(C)=O)cc1Br (centres undefined),.,.,.,.,.
Fc1ccc(Oc2ccnc(Cl)n2)c(Cl)c1,.,.,.,53,.
COc1ccc(NS(=O)(=O)c2cc(NC(=O)c3cnc(C)cn3)ccc2N2CCCC2)cc1,.,.,.,.,.
Cc1cccc(C)c1OCC(=O)Nc1oc(-c2ccccc2)c(-c2ccccc2)c1C#N,.,.,.,107,.
COc1ccc(C)c2sc(N(CCCN(C)C)C(=O)c3ccc4c(c3)OCCO4)nc12,.,.,.,.,.
COc1cc(C(=O)O)c2ccccc2n1,.,.,.,65,.
COc1ccc(S(=O)(=O)N(c2onc(C)c2Cl)S(=O)(=O)c2ccc(OC)cc2)cc1,.,.,.,51,.
CCOC(=O)N1CCN(C(=O)COC(=O)c2ccc(O)cc2O)CC1,.,.,.,.,.
Cc1c(Cl)c([N+](=O)[O-])nn1CC(=O)NC1CCCCC1,.,.,.,99,.
CCOC(=O)N1CCN(C(=O)CSc2nnc(-c3ccc(C(C)(C)C)cc3)o2)CC1,.,.,.,89,.
CC(C)C[C@@H](CNCC(=O)[C@H](C)NC(=O)c1[nH]cnc1C(=O)N[C@H](CN)CC(C)C)NC(=O)c1nc[nH]c1C(=O)N[C@@H](C)C(=O)O,/,/,/,.,/
CC(C)NC(=O)CN1C(=O)CSc2ccc(S(=O)(=O)N3CCCC3)cc21,.,.,.,64,.
O=C(c1cc(-c2ccccc2Cl)nc2ccccc12)N1CCN(c2ccccc2O)CC1,.,.,.,.,.
COc1ccc([N+](=O)[O-])cc1NC(=O)c1ccccc1SC,.,.,.,100,.
COc1ccc(N2CC(C(=O)N[C@H](C(=O)NC3CCCCC3)C(C)C)CC2=O)cc1 (some centres undefined),.,.,.,.,.
COc1ccc(CNC(=O)CCNC(=O)c2ccco2)cc1OC,.,.,.,.,.
CN(CCO)S(=O)(=O)c1ccc2c(c1)C(=NNC(N)=O)c1cc(S(=O)(=O)N(C)CCO)ccc1-2,.,.,.,85,.
C[C@H](CO)N1C[C@H](C)[C@@H](CN(C)S(=O)(=O)c2cccs2)Oc2ccc(NC(=O)Cn3cnnn3)cc2C1=O,.,.,.,.,.
O=C(CC1SC(N2CCCCC2)=NC1=O)Nc1cccc(C(=O)NCc2ccc(F)cc2)c1 (centres undefined),.,.,.,.,.
O=C(NC1CCS(=O)(=O)C1)c1ccc(N2CCCCC2)c([N+](=O)[O-])c1 (centres undefined),.,.,.,.,.
Cc1ccc(NCC(=O)N/N=C\c2ccc([N+](=O)[O-])o2)cc1,.,.,.,.,.
CC(C)(C)OC(=O)C[C@@H]1C/C=C\C[C@@H](CC(=O)N(CCO)Cc2ccccc2)C(=O)N[C@H](C(C)(C)C)COC1=O,.,.,.,.,.
C/C=C/C=C/C(=O)OC(C)C(=O)Nc1cc([N+](=O)[O-])ccc1OC (centres undefined),.,.,.,112,.
SMILES,Jurkat NFkB inh,UPR XBP1 act,CHOP UPR activ,CRFR2-BP antag,697 NFkB inh
O=C(NCCCN1CCOCC1)C1CCN(S(=O)(=O)c2cccc(C(F)(F)F)c2)CC1,.,.,.,.,.
Cc1ccc(S(=O)(=O)N2CCCCC2)cc1C(=O)NCCc1ccccc1,.,.,.,.,.
COc1ccc(N(C)S(=O)(=O)c2ccc3c(c2)CCN3C(=O)C2CC2)c(OC)c1,.,.,.,.,.
O=C(NC(=S)N1CCN(c2ccc(F)cc2)CC1)c1cccs1,.,.,.,50.5,.
CCN1/C(=C/C(C)=O)Sc2ccc(OC)cc21,.,.,.,.,.
C[C@H](O)[C@@H]1C(=O)N2CCc3c([nH]c4ccccc34)[C@@H]2C[C@@H]1N(C)C(=O)NC1CCCCC1,/,/,/,.,/
